# Measured values gathered from unrelated publications.
# Each line is one published result; the experiments were not run side by side.
# Target: Serine/threonine-protein kinase PAK 1 (PAK1, Homo sapiens, UniProt Q13153)
SMILES,effect on,action,method,tested at,endpoint,result
C=CC(=O)N1CCC([C@@H]2CCNc3c(C(N)=O)c(-c4ccc(Oc5ccccc5)cc4)nn32)CC1,enzyme activity,inhibitor,,1 µM,inhibition,9%
COc1ccc2[nH]c3c4[nH]c5ccc(OC)cc5c4c4c(c3c2c1)C(=O)NC4=O,binding,,,1 µM,remaining binding,70%
C1=C/COCc2cc(ccc2OCCN2CCCC2)Nc2nccc(n2)-c2cccc(c2)COC/1,binding,,,0.1 µM,remaining binding,100%
CCCCC(=O)Nc1ccc(-c2ccc3ncn(CCC)c(=O)c3c2)cn1,binding,,competition with immobilised ligand,0.5 µM,remaining binding,97%
N#Cc1ccc(NC(=O)Nc2ccccc2)cc1,cell-free assay,,competition with immobilised ligand,25 µM,remaining binding,92%
CC#CC(=O)N1CCC[C@H]1c1nc(-c2ccc(C(=O)Nc3ccccn3)cc2)c2c(N)nccn12,enzyme activity,inhibitor,,1 µM,inhibition,1%
COc1ccc2oc(-c3ccc4nc(N)oc4c3)c/c(=N\c3ccccc3NC(=O)CCN)c2c1,binding,,,1 µM,remaining binding,104%
C[C@H]1CC[C@H](n2c3cnccc3c3cnc(Nc4ccc5c(n4)CCN(C(=O)CO)C5)nc32)CC1,cell-free assay,,,1 µM,remaining signal,100%
